C2C12 statin – suppressors of simvastatin-induced myotoxicity in C2C12 myotubes | ATP luminescence, 48 h; scaled: DMSO 0, geranylgeraniol control 100 | rescue of ATP level, % at 7.49 µM | 330,000 tested, 0.78% active;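 active means mean ATP rescue above about 67%, or every replicate alone reaching that limit, limit read from the data, passing the limit was not always enough; inconclusive means no clear call, values can overlap the other calls; inactive means mean under the limit and some replicate under it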;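 further: myotubes were challenged with 10 µM simvastatin during compound exposure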
DENV2 CPE – protects cells from dengue virus 2 cytopathic effect; DENV2-infected cells, cytopathic effect rescue, plate reader; AID 651640; 350,000 tested, 1.7% active; CPE inhibition, % at 9.99 µM; in the data active means CPE inhibition above about 20%, passing the limit was not always enough; inconclusive means no clear call, values can overlap the other calls; tested in BHK-21 cells;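 further: 0% = median of neutral control wells and 100% = median of positive control wells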
E-selectin induc – induces E-selectin expression in human endothelial cells; P16581; HUVEC E-selectin immunofluorescence imaging; normalized: neutral wells 0, TNF-alpha wells 100; activation, % at 7.58 µM; 260,000 tested, 0.37% active;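 active means mean E-selectin-positive cell signal at least 10% of the positive control, reached in at least 60% of replicates, without over 20% cell loss; inconclusive means no rule given, readout overlaps actives, possibly toxicity-flagged; inactive means the rest, including those meeting only one limit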
Target sequence (P16581 whole entry, looked up): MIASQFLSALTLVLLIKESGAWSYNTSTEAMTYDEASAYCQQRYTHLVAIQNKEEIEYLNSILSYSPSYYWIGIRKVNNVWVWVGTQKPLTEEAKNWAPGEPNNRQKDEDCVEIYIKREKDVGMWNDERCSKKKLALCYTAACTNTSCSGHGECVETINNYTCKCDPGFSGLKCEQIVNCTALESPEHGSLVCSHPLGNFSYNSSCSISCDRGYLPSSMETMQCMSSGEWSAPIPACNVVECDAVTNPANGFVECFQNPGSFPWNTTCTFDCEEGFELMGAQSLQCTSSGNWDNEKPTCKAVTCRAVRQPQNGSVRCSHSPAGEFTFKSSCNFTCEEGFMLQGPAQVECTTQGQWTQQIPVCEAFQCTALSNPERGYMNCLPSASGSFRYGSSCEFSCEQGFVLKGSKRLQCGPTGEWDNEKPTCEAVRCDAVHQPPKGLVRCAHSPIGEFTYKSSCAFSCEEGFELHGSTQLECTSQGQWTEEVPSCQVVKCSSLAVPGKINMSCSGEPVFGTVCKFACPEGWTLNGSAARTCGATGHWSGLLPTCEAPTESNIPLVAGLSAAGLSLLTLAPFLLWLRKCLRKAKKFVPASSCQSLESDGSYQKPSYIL
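Test system: HUVEC; input: 3,000 HUVEC/well; measured by: immunofluorescence imaging; read-out: % PE-positive cells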
An asterisk follows results filed as active; ? = inconclusive; / = no result shown. Shown are actives, neighbours in structure and some others; about 2.2% of the full set was active somewhere.

SMILES	C2C12 statin	DENV2 CPE	E-selectin induc
Cc1noc(C)c1S(=O)(=O)N(C)C[C@@H]1OCCCC[C@H](C)Oc2ccc(NS(=O)(=O)c3ccccc3)cc2C(=O)N([C@H](C)CO)C[C@@H]1C	/	-10	/
O=C(NC1CCCCC1)c1ccc([N+](=O)[O-])o1	69*	/	/
COc1ccc(NC(=O)N(C)C[C@@H]2Oc3c(NC(=O)Nc4ccc(F)cc4)cccc3C(=O)N([C@@H](C)CO)C[C@H]2C)cc1	24	34*	0
O=C(C1CCCCC1)N1CC2(C1)[C@@H](c1ccccc1)[C@H](CO)N2Cc1ccccc1F	/	-9	0
COc1ccc2c3c(n(C)c2c1)[C@H](CO)N(S(C)(=O)=O)CC31CCN(C(=O)CN(C)C)CC1	/	?	0
Cc1noc(C)c1S(=O)(=O)Nc1cccc2c1O[C@H](CN(C)CC1CCCCC1)[C@H](C)CN([C@@H](C)CO)C2=O	25	1	-2
O/N=C/c1cc(Br)ccc1OCc1ccccc1F	-10	/	/
COCC(=O)Nc1ccc2c(c1)C(=O)N(C)C[C@@H](OC)[C@H](C)CN(Cc1ccccc1)[C@@H](C)CO2	12	-12	0
C[C@@H]1CN([C@H](C)CO)C(=O)Cc2cc(NC(=O)Cc3cn(C)c4ccccc34)ccc2O[C@H]1CN(C)Cc1ccc(-c2ccccc2)cc1	93*	-11	0
COc1cc(OC)c(-c2sc(Nc3ccccc3)n[n+]2-c2ccc(F)cc2)cc1OC	-9	-1	/
Cc1noc(C)c1S(=O)(=O)Nc1ccc2c(c1)C(=O)N([C@H](C)CO)C[C@H](C)[C@@H](CN(C)S(=O)(=O)c1c(C)noc1C)OCCCC[C@H](C)O2	/	-5	0
O=C(C[C@H]1CC[C@@H](NC(=O)c2ccccc2)[C@@H](CO)O1)NCc1ccc(Oc2ccccc2)cc1	1	0	0
COc1ccc(NC(=O)Nc2cccc3c2O[C@@H](CN(C)C(=O)NC2CCCCC2)[C@H](C)CN([C@H](C)CO)C3=O)cc1	15	4	49*
COCC(=O)N1CC2(C1)[C@H](c1ccccc1)[C@H](CO)N2C(=O)c1ccncc1	/	4	0
N#Cc1c(/N=C/c2cccs2)sc2c1CCC2	3	/	/
Cc1ccc(C2/C(=C(/O)c3cnn(-c4ccccc4)c3C)C(=O)C(=O)N2CCN2CCOCC2)o1 (centres undefined)	126*	/	/
CCc1ccc(N2CC(C(=O)Nc3ccc(F)cc3)CC2=O)cc1 (centres undefined)	-7	-1	42*
CC(C)(C)OC(=O)N(Cc1ccccc1)Cc1ccccc1OCc1ccc(NC(=O)C2CCC2)cc1	-25	28*	0
C=CCn1c(=O)/c(=C\c2ccsc2)s/c1=C(/C#N)C(=O)NCCN1CCOCC1	112*	/	/
CC(=O)Cc1cc(O)c2ccccc2c1OC(=O)c1ccc(Br)cc1	88*	-2	/
C[C@@H]1CN([C@H](C)CO)C(=O)c2cc(NC(=O)Nc3ccc(F)cc3)ccc2O[C@@H]1CN(C)Cc1ccc(C(=O)Nc2ccccc2N)cc1	/	-4	-17
CC(C)C#Cc1ccc([C@H]2[C@@H](C#N)N(C(=O)CN(C)C)[C@@H]2CO)cc1	-28	1	0
Cc1nc2ccc(NC(=O)c3ccccc3)cc2s1	/	-2	0
CCOC(=O)c1nn(-c2ccc(F)cc2)c(C)c1C(C)=O	74*	/	/
CN1C(=O)c2cc(NC(=O)Cc3ccccc3)ccc2OC[C@H]2O[C@@H](CC(=O)O)CC[C@@H]21	6	?	0
SMILES	C2C12 statin	DENV2 CPE	E-selectin induc
C[C@H](CO)N1C[C@H](C)[C@H](CN(C)C(=O)CC2CC2)Oc2cc(C#C[C@@H](C)O)ccc2S1(=O)=O	-2	-1	0
C[C@H]1CN([C@@H](C)CO)C(=O)c2cccc(NS(=O)(=O)c3cccs3)c2O[C@H]1CN(C)C(=O)NC1CCCCC1	-19	11	-3
CC(C)[C@@H](C(=O)NC1CCN(Cc2ccccc2)CC1)N1C(=O)N2CCc3c([nH]c4ccccc34)[C@@]2(C)C1=O	-23	39*	/
CCS(=O)(=O)Nc1ccc2c(c1)C(=O)N(C)[C@@H]1CC[C@@H](CC(=O)N3CCCCC3)O[C@@H]1CO2	-12	-1	0
C[C@@H]1CCCCO[C@H](CN(C)CC2CCCCC2)[C@H](C)CN([C@@H](C)CO)C(=O)c2cc(NC(=O)Nc3ccccc3)ccc2O1	/	9	0
COc1cccc(-c2ccc([C@@H]3[C@@H](CO)N4CCCCN(S(=O)(=O)c5cn(C)cn5)C[C@@H]34)cc2)c1	2	13	0
C[C@H]1CN([C@@H](C)CO)C(=O)c2cccc(NS(=O)(=O)c3cn(C)cn3)c2O[C@@H]1CN(C)CC1CC1	12	3	0
C[C@@H]1CN([C@H](C)CO)C(=O)c2cc(NC(=O)C3CCCCC3)ccc2O[C@@H](C)CCCCO[C@@H]1CN(C)S(=O)(=O)c1ccc(Cl)cc1	/	6	0
CCCNC(=O)N1C[C@H](C)[C@H](OC)CN(C)C(=O)c2cc(NS(=O)(=O)CC(F)(F)F)ccc2OC[C@H]1C	12	-5	0
COc1ccc(S(=O)(=O)Nc2ccc3c(c2)C(=O)N([C@@H](C)CO)C[C@@H](C)[C@H](CN(C)S(=O)(=O)c2cccs2)OCCCC[C@@H](C)O3)cc1	34	15	/
Cc1ccnc(NC(NC(=O)C(C)C)(C(F)(F)F)C(F)(F)F)c1	/	20	136*
C[C@@H]1CCCCO[C@@H](CN(C)C(=O)Nc2cccc3ccccc23)[C@H](C)CN([C@@H](C)CO)C(=O)c2cc(NS(=O)(=O)c3ccc(Cl)cc3)ccc2O1	137*	14	/
CC(C)CN(C(=O)COC(=O)c1cc(=O)[nH]c2ccccc12)c1c(N)n(Cc2ccccc2)c(=O)[nH]c1=O	22	16	0
C[C@H](CO)N1C[C@H](C)[C@H](CN(C)C(=O)Nc2ccc3c(c2)OCO3)Oc2ccc(NC(=O)NC3CCCCC3)cc2CC1=O	-6	4	-8
Nc1nc2c(ncn2[C@@H]2O[C@H](CNCc3ccccc3)[C@@H](O)[C@H]2O)c(=O)[nH]1	-4	-4	0
COc1cc2sc3cc(NCCCN4CCOCC4)ccc3c(=O)c2cc1OC	6	2	0
CCn1c(C)nnc1SCC(=O)Nc1ccc(C(C)=O)cc1	6	6	/
COC(=O)[C@@]12CCCN1[C@H](c1ccc(SC3CCCCC3)cc1)[C@H]1C(=O)N(C)C(=O)[C@H]12	1	28*	0
C[C@H]1CN([C@@H](C)CO)C(=O)c2cccc(NC(=O)C3CC3)c2O[C@H]1CN(C)Cc1ccc2c(c1)OCO2	-25	3	0
CN(C)C(=O)C[C@H]1C[C@H]2c3cc(NC(=O)C4CCOCC4)ccc3O[C@H]2[C@@H](CO)O1	6	3	0
COc1cccc(Oc2nc(N)ncc2[N+](=O)[O-])c1	7	-1	29*

Source: PubChem
